Data from ChEMBL document CHEMBL4732072, “Synthesis of 17β-hydroxysteroid dehydrogenase type 10 steroidal inhibitors: Selectivity, metabolic stability and enhanced potency” (Eur J Med Chem, 2021).

System: not listed separately
Assay: Inhibition of human 17-beta-HSD10 expressed in HEK293 cells assessed as reduction in oxidation of [14C]-estradiol to [14C]-estrone incubated for 40 hrs by thin layer chromatography
Format: cell-based
Settings: not given
How it was run: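 The same HEK-293[17β-HSD10] cell assay was used: 2.5 x 10^5 cells, 0.5% final DMSO, 1 µM E2/[14C]-E2 (9:1) for 40 h at 37°C, with Et2O extraction, TLC and radioactivity quantification. Inhibitor was tested from 0.01 to 5 µM in triplicate. IC50 was calculated from the inhibition curves.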
Compound `COc1cc(C)ccc1CN1CCN(C[C@@]2(O)CC[C@@]3(C)[C@@H](CC[C@@H]4[C@@H]3CC[C@]3(C)C(=O)CC[C@@H]43)C2)CC1` has an IC50 of 3 µM. In the case of `COc1cccc(CN2CCN(C[C@@]3(O)CC[C@@]4(C)[C@@H](CC[C@@H]5[C@@H]4CC[C@]4(C)C(=O)CC[C@@H]54)C3)CC2)c1`, the IC50 is reported as 2.26 µM. For `Cc1cc(C)cc(C(=O)N2CCN(C[C@@]3(O)CC[C@@]4(C)[C@@H](CC[C@@H]5[C@@H]4CC[C@]4(C)C(=O)CC[C@@H]54)C3)CC2)c1`, the IC50 was 2.05 µM. For `C[C@]12CC[C@](O)(CN3CCN(Cc4cnc5ccccc5c4)CC3)C[C@@H]1CC[C@@H]1[C@@H]2CC[C@]2(C)C(=O)CC[C@@H]12`, the IC50 was 0.97 µM. With `C#C[C@]1(O)CC[C@H]2[C@@H]3CC[C@H]4C[C@@](O)(CN5CCN(Cc6ccc(C(F)(F)F)c(OC)c6)CC5)CC[C@]4(C)[C@H]3CC[C@@]21C` the IC50 was 1.26 µM.

System: not listed separately
Assay: Metabolic stability in human liver microsomes assessed as compound remaining at 1 uM incubated for 1 hr in presence of NADPH by HPLC-MS analysis
Format: ADME, Microsome
Settings: read-out: Stabilty
How it was run: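 Human liver microsomes (40 µg) were incubated with compound for 1 h at 37°C, with or without 10 mM NADPH, in 50 mM Tris with 10 mM MgCl2. The reaction was quenched with MeOH and centrifuged, and supernatants from 2 assays were pooled. Analysis was by HPLC-MS with UV at 190 nm. Remaining % = peak area with NADPH / area without NADPH x 100, from two experiments in duplicate.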
Work on `C#C[C@]1(O)CC[C@H]2[C@@H]3CC[C@H]4C[C@@](O)(CN5CCN(Cc6cccc(OC)c6)CC5)CC[C@]4(C)[C@H]3CC[C@@]21C` yielded a remaining at 1 h, 1 µM of 45.5%. Compound `COc1cccc(CN2CCN(C[C@@]3(O)CC[C@@]4(C)[C@@H](CC[C@@H]5[C@@H]4CC[C@@]4(C)[C@H]5CCC4(F)F)C3)CC2)c1` has a remaining at 1 h, 1 µM of 34.1%. Compound `COc1cccc(CN2CCN(C[C@@]3(O)CC[C@@]4(C)[C@@H](CC[C@@H]5[C@@H]4CC[C@]4(C)C(=O)C(C)(C)C[C@@H]54)C3)CC2)c1` has a remaining at 1 h, 1 µM of 54.5%. With `COc1cccc(CN2CCN(C[C@@]3(O)CC[C@@]4(C)[C@@H](CC[C@@H]5[C@@H]4CC[C@@]4(C)[C@H]5CC[C@]4(C)O)C3)CC2)c1` the remaining at 1 h, 1 µM was 21.8%. In the case of `COc1cccc(CN2CCN(C[C@@]3(O)CC[C@@]4(C)[C@@H](CC[C@@H]5[C@@H]4CC[C@]4(C)[C@H](O)CC[C@@H]54)C3)CC2)c1`, the remaining at 1 h, 1 µM is reported as 70.6%. With `COc1cccc(CN2CCN(C[C@@]3(O)CC[C@@]4(C)[C@@H](CC[C@@H]5[C@@H]4CC[C@]4(C)C(=O)CC[C@@H]54)C3)CC2)c1` the remaining at 1 h, 1 µM was 28%. `COc1cccc(CN2CCN(C[C@@]3(O)CC[C@@]4(C)[C@@H](CC[C@@H]5[C@@H]4CC[C@]4(C)[C@@H](O)CC[C@@H]54)C3)CC2)c1` gave a remaining at 1 h, 1 µM of 67.2%.

System: HEK293
Assay: Inhibition of human 17-beta-HSD10 expressed in HEK293 cells assessed as reduction in oxidation of [14C]-estradiol to [14C]-estrone at 3 uM incubated for 40 hrs by thin layer chromatography
Format: cell-based
Settings: not given
How it was run: (§1)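 Stably transfected HEK-293 cells expressing human 17β-HSD10 (G418-selected) were seeded at 2.5 x 10^5 per well for 24 h. Inhibitor was added from a DMSO stock (final DMSO 0.5%) with E2/[14C]-E2 (9:1, final 1 µM) for 40 h at 37°C. Steroids were Et2O-extracted, TLC-separated and quantified by radioactivity. % inhibition was taken from blank-corrected % transformation, run in triplicate.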
Work on `C#C[C@]1(O)CC[C@H]2[C@@H]3CC[C@H]4C[C@@](O)(CN5CCN(Cc6cccc(OC)c6)CC5)CC[C@]4(C)[C@H]3CC[C@@]21C` yielded an inhibition of 45.8%. For `COc1cccc(CN2CCN(C[C@@]3(O)CC[C@@]4(C)[C@@H](CC[C@@H]5[C@@H]4CC[C@@]4(C)[C@H]5CCC4(F)F)C3)CC2)c1`, the inhibition was 40.8%. `COc1cccc(CN2CCN(C[C@@]3(O)CC[C@@]4(C)[C@@H](CC[C@@H]5[C@@H]4CC[C@]4(C)C(=O)C(C)(C)C[C@@H]54)C3)CC2)c1` showed an inhibition of 27.9%. `COc1cccc(CN2CCN(C[C@@]3(O)CC[C@@]4(C)[C@@H](CC[C@@H]5[C@@H]4CC[C@@]4(C)[C@H]5CC[C@]4(C)O)C3)CC2)c1` gave an inhibition of 41.9%. With `COc1cccc(CN2CCN(C[C@@]3(O)CC[C@@]4(C)[C@@H](CC[C@@H]5[C@@H]4CC[C@]4(C)[C@H](O)CC[C@@H]54)C3)CC2)c1` the inhibition was 36.9%. With `COc1cccc(CN2CCN(C[C@@]3(O)CC[C@@]4(C)[C@@H](CC[C@@H]5[C@@H]4CC[C@]4(C)C(=O)CC[C@@H]54)C3)CC2)c1` the inhibition was 70.4%. `COc1cccc(CN2CCN(C[C@@]3(O)CC[C@@]4(C)[C@@H](CC[C@@H]5[C@@H]4CC[C@]4(C)[C@@H](O)CC[C@@H]54)C3)CC2)c1` showed an inhibition of 42.4%.

Target: T1, 17-beta-hydroxysteroid dehydrogenase type 3 (Homo sapiens, UniProt P37058)
T1 sequence (P37058 whole entry): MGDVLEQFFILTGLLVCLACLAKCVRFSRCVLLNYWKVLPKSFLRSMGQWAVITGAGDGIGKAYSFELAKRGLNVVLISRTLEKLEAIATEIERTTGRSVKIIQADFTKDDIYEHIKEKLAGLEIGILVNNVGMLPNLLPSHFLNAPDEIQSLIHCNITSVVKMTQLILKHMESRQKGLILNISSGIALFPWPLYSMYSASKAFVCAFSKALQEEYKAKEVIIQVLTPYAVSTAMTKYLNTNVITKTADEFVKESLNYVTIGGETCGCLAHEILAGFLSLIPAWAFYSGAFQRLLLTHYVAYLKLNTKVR
Assay: Inhibition of human 17-beta-HSD3 expressed in LNCaP cells assessed as reduction in […]-3,17-dione to [14C]-testosterone at 3 uM incubated for 1 hr by thin layer chromatography
Format: cell-based
Settings: not given
How it was run: (§2)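 LNCaP cells overexpressing 17β-HSD3 were plated at 10^4 per well in medium without hygromycin for 2 days. 15 nM [14C]-4-androstene-3,17-dione plus inhibitor was then added (final DMSO 0.05%) for 1 h at 37°C. Steroids were Et2O-extracted and separated by silica TLC (toluene/acetone 4:1). % inhibition was taken from radioactivity-based % transformation versus a blank control.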
Compound `C#C[C@]1(O)CC[C@H]2[C@@H]3CC[C@H]4C[C@@](O)(CN5CCN(Cc6cccc(OC)c6)CC5)CC[C@]4(C)[C@H]3CC[C@@]21C` has an inhibition at 3 µM of 4%. `COc1cccc(CN2CCN(C[C@@]3(O)CC[C@@]4(C)[C@@H](CC[C@@H]5[C@@H]4CC[C@@]4(C)[C@H]5CCC4(F)F)C3)CC2)c1` showed an inhibition at 3 µM of -0.5%. `COc1cccc(CN2CCN(C[C@@]3(O)CC[C@@]4(C)[C@@H](CC[C@@H]5[C@@H]4CC[C@]4(C)C(=O)C(C)(C)C[C@@H]54)C3)CC2)c1` showed an inhibition at 3 µM of 51.9%. For `COc1cccc(CN2CCN(C[C@@]3(O)CC[C@@]4(C)[C@@H](CC[C@@H]5[C@@H]4CC[C@@]4(C)[C@H]5CC[C@]4(C)O)C3)CC2)c1`, the inhibition at 3 µM was 20.6%. For `COc1cccc(CN2CCN(C[C@@]3(O)CC[C@@]4(C)[C@@H](CC[C@@H]5[C@@H]4CC[C@]4(C)[C@H](O)CC[C@@H]54)C3)CC2)c1`, the inhibition at 3 µM was 3.8%. Work on `COc1cccc(CN2CCN(C[C@@]3(O)CC[C@@]4(C)[C@@H](CC[C@@H]5[C@@H]4CC[C@]4(C)C(=O)CC[C@@H]54)C3)CC2)c1` yielded an inhibition at 3 µM of 84.4%. For `COc1cccc(CN2CCN(C[C@@]3(O)CC[C@@]4(C)[C@@H](CC[C@@H]5[C@@H]4CC[C@]4(C)[C@@H](O)CC[C@@H]54)C3)CC2)c1`, the inhibition at 3 µM was 48.7%.

Target: T1, 17-beta-hydroxysteroid dehydrogenase type 3
Assay: Inhibition of human 17-beta-HSD3 expressed in LNCaP cells assessed as reduction in […]-3,17-dione to [14C]-testosterone at 0.3 uM incubated for 1 hr by thin layer chromatography
Format: cell-based
Settings: not given
How it was run: as §2
For `C#C[C@]1(O)CC[C@H]2[C@@H]3CC[C@H]4C[C@@](O)(CN5CCN(Cc6cccc(OC)c6)CC5)CC[C@]4(C)[C@H]3CC[C@@]21C`, the inhibition at 0.3 µM was 2%. With `COc1cccc(CN2CCN(C[C@@]3(O)CC[C@@]4(C)[C@@H](CC[C@@H]5[C@@H]4CC[C@@]4(C)[C@H]5CCC4(F)F)C3)CC2)c1` the inhibition at 0.3 µM was 1.1%. With `COc1cccc(CN2CCN(C[C@@]3(O)CC[C@@]4(C)[C@@H](CC[C@@H]5[C@@H]4CC[C@]4(C)C(=O)C(C)(C)C[C@@H]54)C3)CC2)c1` the inhibition at 0.3 µM was 12.4%. Compound `COc1cccc(CN2CCN(C[C@@]3(O)CC[C@@]4(C)[C@@H](CC[C@@H]5[C@@H]4CC[C@@]4(C)[C@H]5CC[C@]4(C)O)C3)CC2)c1` has an inhibition at 0.3 µM of 2%. Work on `COc1cccc(CN2CCN(C[C@@]3(O)CC[C@@]4(C)[C@@H](CC[C@@H]5[C@@H]4CC[C@]4(C)[C@H](O)CC[C@@H]54)C3)CC2)c1` yielded an inhibition at 0.3 µM of 5.2%. In the case of `COc1cccc(CN2CCN(C[C@@]3(O)CC[C@@]4(C)[C@@H](CC[C@@H]5[C@@H]4CC[C@]4(C)C(=O)CC[C@@H]54)C3)CC2)c1`, the inhibition at 0.3 µM is reported as 30.2%. `COc1cccc(CN2CCN(C[C@@]3(O)CC[C@@]4(C)[C@@H](CC[C@@H]5[C@@H]4CC[C@]4(C)[C@@H](O)CC[C@@H]54)C3)CC2)c1` showed an inhibition at 0.3 µM of 5%.

System: HEK293
Assay: Potency index, ratio of (3R,5S,8R,9S,10S,13S,14S)-3-hydroxy-3-((4-(3-methoxybenzyl)piperazin-1-yl)methyl)-10,13-dimethyltetradecahydro-1H-cyclopenta[a]phenanthren-17(2H)-one IC50 to compound IC50 for inhibition of human 17-beta-HSD10 expressed in HEK-293 cells
Format: cell-based
Settings: not given
For `COc1cc(C)ccc1CN1CCN(C[C@@]2(O)CC[C@@]3(C)[C@@H](CC[C@@H]4[C@@H]3CC[C@]3(C)C(=O)CC[C@@H]43)C2)CC1`, the Ratio IC50 was 0.75. For `Cc1cc(C)cc(C(=O)N2CCN(C[C@@]3(O)CC[C@@]4(C)[C@@H](CC[C@@H]5[C@@H]4CC[C@]4(C)C(=O)CC[C@@H]54)C3)CC2)c1`, the Ratio IC50 was 1.1. With `C[C@]12CC[C@](O)(CN3CCN(Cc4cnc5ccccc5c4)CC3)C[C@@H]1CC[C@@H]1[C@@H]2CC[C@]2(C)C(=O)CC[C@@H]12` the Ratio IC50 was 2.33. In the case of `C#C[C@]1(O)CC[C@H]2[C@@H]3CC[C@H]4C[C@@](O)(CN5CCN(Cc6ccc(C(F)(F)F)c(OC)c6)CC5)CC[C@]4(C)[C@H]3CC[C@@]21C`, the Ratio IC50 is reported as 1.8.

System: HEK293
Assay: Inhibition of human 17-beta-HSD10 expressed in HEK293 cells assessed as reduction in oxidation of [14C]-estradiol to [14C]-estrone at 0.3 uM incubated for 40 hrs by thin layer chromatography
Format: cell-based
Settings: not given
How it was run: as §1
`C#C[C@]1(O)CC[C@H]2[C@@H]3CC[C@H]4C[C@@](O)(CN5CCN(Cc6cccc(OC)c6)CC5)CC[C@]4(C)[C@H]3CC[C@@]21C` showed an inhibition of 22.4%. `COc1cccc(CN2CCN(C[C@@]3(O)CC[C@@]4(C)[C@@H](CC[C@@H]5[C@@H]4CC[C@@]4(C)[C@H]5CCC4(F)F)C3)CC2)c1` gave an inhibition of 5.5%. Work on `COc1cccc(CN2CCN(C[C@@]3(O)CC[C@@]4(C)[C@@H](CC[C@@H]5[C@@H]4CC[C@]4(C)C(=O)C(C)(C)C[C@@H]54)C3)CC2)c1` yielded an inhibition of 10.8%. `COc1cccc(CN2CCN(C[C@@]3(O)CC[C@@]4(C)[C@@H](CC[C@@H]5[C@@H]4CC[C@@]4(C)[C@H]5CC[C@]4(C)O)C3)CC2)c1` showed an inhibition of 20.5%. Work on `COc1cccc(CN2CCN(C[C@@]3(O)CC[C@@]4(C)[C@@H](CC[C@@H]5[C@@H]4CC[C@]4(C)[C@H](O)CC[C@@H]54)C3)CC2)c1` yielded an inhibition of 13.5%. `COc1cccc(CN2CCN(C[C@@]3(O)CC[C@@]4(C)[C@@H](CC[C@@H]5[C@@H]4CC[C@]4(C)C(=O)CC[C@@H]54)C3)CC2)c1` gave an inhibition of 40.7%. `COc1cccc(CN2CCN(C[C@@]3(O)CC[C@@]4(C)[C@@H](CC[C@@H]5[C@@H]4CC[C@]4(C)[C@@H](O)CC[C@@H]54)C3)CC2)c1` showed an inhibition of 8.5%.
